Source: ChEMBL document CHEMBL4325822, “Discovery of a tetrazolyl β-carboline with in vitro and in vivo osteoprotective activity under estrogen-deficient conditions” (Medchemcomm, 2018)
Activity calls are given as the source filed them. No cut-off for these calls is given here.

Key:
Calvarial osteoblast [1] = test: Increase in BMP2 protein expression in Sprague-Dawley rat calvarial osteoblasts at 100 pM after 48 hrs by Western blot analysis; type: functional, cell-based
Procedure, shortened: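 Rat calvarial osteoblasts at 60-70% confluence were treated 48 h. Whole-cell lysates were blotted, blocked in 5% milk, and probed with primary antibody overnight at 4 °C, then with HRP secondary and ECL detection. Densitometry was normalized to β-actin; fold change versus untreated cells, three independent experiments, mean ± SEM.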

[2] = Antioxidant activity assessed as DPPH radical scavenging activity after 30 mins by spectrophotometric method; type: functional
Procedure, shortened: (§1)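 The compound was serially diluted from 1000 to 1.95 µg·ml⁻¹ and mixed 1:1 with DPPH in methanol. After 30 min at room temperature, absorbance was read at 517 nm. Scavenging (%) = [(Abc − Abs)/Abc] × 100, where Abc is DPPH without compound.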

Rattus norvegicus [3] = test: Antiosteoporotic activity in Sprague-Dawley rat model of OVX-induced bone loss assessed as restoration of bone mineral density loss in femur bone at 1 to 5 mg/kg po via gavage for 12 weeks by microcomputed tomographic analysis relative to control; type: functional
Procedure, shortened: (§2)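 Adult female Sprague-Dawley rats were ovariectomized and left 12 weeks to become osteopenic. They then received 12 weeks of once-daily oral gavage (1% gum acacia vehicle) or subcutaneous estradiol, five days a week. Femurs were collected at sacrifice and scanned by micro-CT for BMD and trabecular microarchitecture. Ten rats per group; mean ± SEM.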

[4] = Antioxidant activity assessed as DPPH radical scavenging activity at 3.9 ug/ml after 30 mins by spectrophotometric method relative to control; type: functional; procedure, shortened: as §1
[5] = Induction of osteoblast differentiation in Sprague-Dawley rat calvarial osteoblasts assessed as alkaline phosphatase activity at 100 pM after 48 hrs using PNPP as substrate by spectrophotometric method relative to control; type: functional
Procedure, shortened: (§3)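 Calvarial osteoblasts at 2 × 10³ cells/well. Treated 48 h with varied concentrations in differentiation medium (5% charcoal-treated FBS, 10 mM β-glycerophosphate, 50 µg·mL⁻¹ ascorbic acid). Total ALP read with PNPP substrate at 405 nm. Cell-free wells check for compound interference with substrate or absorbance.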

[6] = Antioxidant activity assessed as SNP-induced nitric oxide free radical scavenging activity at lower concentration after 150 mins by Griess reagent based method relative to control; type: functional
Procedure, shortened: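 Serial dilutions (1000 to 1.95 µg·ml⁻¹) were mixed with sodium nitroprusside (10 mM) and incubated 150 min. An equal volume of Griess reagent was added, and absorbance was read at 546 nm. Percentage scavenging was calculated relative to the control without compound.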

[7] = Toxicity in Sprague-Dawley rat model of OVX-induced bone loss assessed as total uterine area at 1 mg/kg, po via gavage for 12 weeks (reference value: 0.11 +/- 0.003 mm2); type: organism-based; conditions: in vivo, 2016 h
[8] = Increase in BMP2 mRNA expression in Sprague-Dawley rat calvarial osteoblasts at 100 pM by RT-PCR method relative to control; type: functional, Calvarial osteoblast
Procedure, shortened: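 Primary calvarial osteoblasts were lysed in TRIzol after treatment, and total RNA was extracted. Transcripts were quantified by real-time PCR using the comparative CT (ΔΔCT) method.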

Rattus norvegicus [9] = test: Antiosteoporotic activity in Sprague-Dawley rat model of OVX-induced bone loss assessed as increase in femoral bone strength by measuring stiffness at 1 mg/kg, po via gavage for 12 weeks by 3 point bending test (reference value: 122.07 +/- 12.18 N/mm); type: functional
[10] = Antioxidant activity assessed as DPPH radical scavenging activity at 1.95 ug/ml after 30 mins by spectrophotometric method relative to control; type: functional; procedure, shortened: as §1
Calvarial osteoblast [11] = test: Osteoprotective activity in Sprague-Dawley rat calvarial osteoblasts assessed as reduction in TNFalpha-induced apoptosis at 100 pM after 24 hrs by Annexin V/propidium iodide staining based FACS analysis relative to control; type: functional; set-up: scale not given: the % may be the effect or the level left
Procedure, shortened: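 Osteoblasts at 50–60% confluence, serum-withdrawn 3 h. Then 24 h with TNFα in α-MEM with 0.5% FBS, with 10 nM E2 as comparator. Annexin-V-FITC/PI staining, analysed by flow cytometry.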

Rattus norvegicus [12] = test: Upregulation of OCN mRNA expression in femur bone of Sprague-Dawley rat model of OVX-induced bone loss at 1 to 5 mg/kg, po via gavage for 12 weeks by qPCR analysis; type: functional, organism-based
Procedure, shortened: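 Ovariectomized female SD rats, osteopenic after 12 weeks, dosed orally once daily for 12 weeks (1.0 or 5.0 mg·kg⁻¹·day⁻¹, 1% gum acacia vehicle); sham and OVX vehicle groups included. Femurs collected at sacrifice for qRT-PCR, analysed by the ΔΔCT method.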

[13] = Toxicity in Sprague-Dawley rat model of OVX-induced bone loss assessed as luminal epithelial height at 1 mg/kg, po via gavage for 12 weeks (reference value: 27.29 +/- 0.96 umeter); type: organism-based; conditions: in vivo, 2016 h
[14] = Toxicity in Sprague-Dawley rat model of OVX-induced bone loss assessed as luminal epithelial height at 5 mg/kg, po via gavage for 12 weeks (reference value: 27.29 +/- 0.96 umeter); type: organism-based; conditions: in vivo, 2016 h
Rattus norvegicus [15] = test: Antiosteoporotic activity in Sprague-Dawley rat model of OVX-induced bone loss assessed as bone formation rate at 5 mg/kg, po via gavage for 12 weeks by microcomputed tomographic analysis (reference value: 0.171 +/- 0.005 um3/um2/day); type: functional
Procedure, shortened: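 Female Sprague-Dawley rats, 10-12 weeks old, ten per group, were ovariectomized and left 12 weeks for osteopenia. They were then dosed once daily by oral gavage for 12 weeks in 1% gum acacia vehicle. The estradiol arm received 100 µg·kg⁻¹ subcutaneously five days a week. Tetracycline and calcein were given intraperitoneally at 20 mg·kg⁻¹ each. Femur cross-sections (50 µm) were imaged by fluorescence microscopy for MAR and BFR.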

Calvarial osteoblast [16] = test: Osteogenic activity in Sprague-Dawley rat calvarial osteoblasts assessed as mineralized nodule formation at 100 pM after 21 days by alizarin red-S staining based light microscopic method; type: functional, cell-based
Procedure, shortened: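 Osteoblasts at 10,000–15,000 cells/cm² in duplicate plates, 21 days in differentiation medium, medium changed every 48 h. Cells fixed in 4% PFA, stained with alizarin red-S (40 mM, pH 4.5, 30 min) and photographed. Stain extracted with 10% acetic acid, pH brought to 4.5 with ammonium hydroxide, read at 405 nm, normalized to cell number.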

[17] = Induction of osteoblast differentiation in Sprague-Dawley rat calvarial osteoblasts assessed as alkaline phosphatase activity after 48 hrs using PNPP as substrate by spectrophotometric method; type: functional, cell-based; conditions: Rattus norvegicus, Sprague-Dawley, Calvarial osteoblast, 48 h; read-out: EC50; procedure, shortened: as §3
Rattus norvegicus [18] = test: Antiosteoporotic activity in Sprague-Dawley rat model of OVX-induced bone loss assessed as protection against microarchitectural deterioration by measuring trabecular number at 1 mg/kg, po via gavage for 12 weeks by microcomputed tomographic analysis (reference value: 0.56 +/- 0.06 /millimeter); type: functional; procedure, shortened: as §2
[19] = Increase in Runx2 mRNA expression in Sprague-Dawley rat calvarial osteoblasts at 100 pM by RT-PCR method relative to control; type: functional, Calvarial osteoblast
Rattus norvegicus [20] = test: Antiosteoporotic activity in Sprague-Dawley rat model of OVX-induced bone loss assessed as increase in mineralization at 1 to 5 mg/kg, po via gavage for 12 weeks measured 18 days post last dose by alizarin red-S staining based assay relative to control; type: functional
Procedure, shortened: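 After 12 weeks of in vivo treatment of ovariectomized rats, femoral bone marrow was flushed. It was cultured 18 days in differentiation medium (10 nM dexamethasone, 10 mM β-glycerophosphate, 50 µg·mL⁻¹ ascorbic acid). Mineralized nodules were stained with alizarin red-S, and the stain was extracted for quantitation.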

EC50 [17]: 0.9 µM
SMILES: CCOC(=O)c1cc2c([nH]c3ccccc32)c(C(c2nnnn2C(C)(C)C)N2CCN(C)CC2)n1 (stereo not given)
Activity (Calvarial osteoblast [1]): Active
Activity [2]: Dose-dependent effect
Activity (Rattus norvegicus [3]): 46%
Activity [4]: 3.82%
Emax at 0.0001 µM [5]: 89%
Activity [6]: 4.07%
Activity [7]: 0.14 mm2
fold change (FC) [8]: 1.8 - 4.6
Activity (Rattus norvegicus [9]): 151.3 N/mm
Activity [10]: 3.34%
Activity (Calvarial osteoblast [11]): 47%
Activity (Rattus norvegicus [12]): Active
Activity [13]: 3.7 um
Activity [14]: 3.61 um
Activity (Rattus norvegicus [15]): 0.98 um3/um2/day
Activity (Calvarial osteoblast [16]): Active
Activity (Rattus norvegicus [18]): 1.34 /millimeter
fold change (FC) [19]: 1.8 - 4.6
fold change (FC) (Rattus norvegicus [20]): 1.4 - 1.5
